Experimental data reported in ChEMBL document CHEMBL1146231, “Novel semisynthetic derivative of antibiotic Eremomycin active against drug-resistant gram-positive pathogens including Bacillus anthracis” (J Med Chem, 2007).
≈ marks a conversion by molar mass, not a printed value. Calls of active or inactive are those of the source. No cut-off for these calls is given here.

Legend:
[1] = Bioavailability in BALB/c mouse at 70 mg/kg, po; type: ADME, organism-based; conditions: in vivo
Summary of the method: (§1)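 Female BALB/c mice received the test compound by the iv, sc, ip or po route. Plasma exposure gave Cmax, bioavailability from the sc, ip and po routes, iv half-life, clearance and Vss. Clinical observations and mortality were also recorded.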

[2] = Bioavailability in BALB/c mouse at 25 mg/kg, ip; type: ADME, organism-based; conditions: in vivo; summary of the method: as §1
[3] = Half life in BALB/c mouse at 25 mg/kg, iv; type: ADME, organism-based; set-up: dose 25 mg/kg, route intravenous; conditions: in vivo; summary of the method: as §1
[4] = Cmax in BALB/c mouse at 25 mg/kg, sc; type: ADME, organism-based; set-up: dose 25 mg/kg, route subcutaneous; conditions: in vivo; summary of the method: as §1
[5] = Volume of distribution in BALB/c mouse at 25 mg/kg, iv; type: ADME, organism-based; set-up: dose 25 mg/kg, route intravenous; conditions: in vivo, read-out: Vss; summary of the method: as §1
[6] = Cmax in BALB/c mouse at 25 mg/kg, ip; type: ADME, organism-based; set-up: dose 25 mg/kg, route intraperitoneal; conditions: in vivo; summary of the method: as §1
[7] = Bioavailability in BALB/c mouse at 25 mg/kg, sc; type: ADME, organism-based; conditions: in vivo; summary of the method: as §1
[8] = Cmax in BALB/c mouse at 25 mg/kg, iv; type: ADME, organism-based; set-up: dose 25 mg/kg, route intravenous; conditions: in vivo; summary of the method: as §1
[9] = Clearance in BALB/c mouse at 25 mg/kg, iv; type: ADME, organism-based; set-up: dose 25 mg/kg, route intravenous; conditions: in vivo; summary of the method: as §1
Staphylococcus aureus [10] = experiment: Antimicrobial activity against glycopeptide intermediate resistant Staphylococcus aureus 3793 isolate; type: functional
Summary of the method: (§2)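 MICs were run by broth microdilution as recommended by NCCLS, in cation-adjusted Mueller-Hinton broth. Compound was serially diluted 2-fold, over a final range of 64 to 0.03 µg/mL after inoculation.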

Staphylococcus aureus [11] = experiment: Antimicrobial activity against glycopeptide intermediate resistant Staphylococcus aureus 3798 isolate; type: functional; summary of the method: as §2
Enterococcus faecium [12] = experiment: Antimicrobial activity against vancomycin-resistant Enterococcus faecium 569 isolate; type: functional; summary of the method: as §2
[13] = system: Staphylococcus epidermidis; experiment: Antimicrobial activity against Staphylococcus epidermidis 533 isolate; type: functional; summary of the method: as §2
Enterococcus faecalis [14] = experiment: Antimicrobial activity against vancomycin-susceptible Enterococcus faecalis 559 isolate; type: functional; summary of the method: as §2
Enterococcus faecalis [15] = experiment: Antimicrobial activity against vancomycin-resistant Enterococcus faecalis 560 isolate; type: functional; summary of the method: as §2
[16] = system: Staphylococcus haemolyticus; experiment: Antimicrobial activity against Staphylococcus haemolyticus 602 isolate; type: functional; summary of the method: as §2
Enterococcus faecium [17] = experiment: Antimicrobial activity against vancomycin-susceptible Enterococcus faecium 568 isolate; type: functional; summary of the method: as §2
Enterococcus faecalis [18] = experiment: Antimicrobial activity against vancomycin-susceptible Enterococcus faecalis Enfa_29212 isolate; type: functional; summary of the method: as §2
Escherichia coli = experiment: Antimicrobial activity against Escherichia coli Esco_25922 isolate; type: functional
Enterococcus faecalis [19] = experiment: Antimicrobial activity against vancomycin-resistant Enterococcus faecalis Enfa_t29862 isolate; type: functional; summary of the method: as §2
Staphylococcus aureus [20] = experiment: Antimicrobial activity against methicillin-resistant Staphylococcus aureus Stau_HIP5827 isolate; type: functional; summary of the method: as §2
Enterococcus faecalis [21] = experiment: Antimicrobial activity against vancomycin-resistant Enterococcus faecalis Enfa_vre-2 isolate; type: functional; summary of the method: as §2
Mus musculus [22] = experiment: Survival of BALB/c mouse infected with Staphylococcus aureus PGO#172 assessed as mortality at 50 mg/kg, iv; type: functional, organism-based; set-up: dose 50 mg/kg
Summary of the method: (§3)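 Mice received a lethal dose of S. aureus PGO#172 (ATCC#29213) by intraperitoneal injection. They were treated with an iv bolus at 1, 5, 10, 25 or 50 mg/kg, in groups of five. Mortality was the endpoint, and ED50 was derived from the dose-response.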

Mus musculus [23] = experiment: Survival of BALB/c mouse infected with Staphylococcus aureus PGO#172 assessed as mortality at 1 mg/kg, iv; type: functional, organism-based; set-up: dose 1 mg/kg; summary of the method: as §3
Bacillus anthracis [24] = experiment: Protection against Bacillus anthracis challenged BALB/c mouse at 25 mg/kg, iv; type: functional, organism-based; set-up: dose 25 mg/kg
Bacillus anthracis [25] = experiment: Protection against Bacillus anthracis challenged BALB/c mouse at 50 mg/kg, iv; type: functional, organism-based; set-up: dose 50 mg/kg

SMILES: CN[C@H](CC(C)C)C(=O)N[C@H]1C(=O)N[C@@H](CC(N)=O)C(=O)N[C@H]2C(=O)N[C@H]3C(=O)N[C@H](C(=O)N[C@H](C(=O)NC45CC6CC(CC(C6)C4)C5)c4cc(O)cc(O)c4-c4cc3ccc4O)[C@H](O[C@@H]3C[C@@](C)(N)[C@H](O)[C@@H](C)O3)c3ccc(cc3)Oc3cc2cc(c3O[C@H]2O[C@@H](CO)[C@H](O)[C@@H](O)[C@@H]2O[C@H]2C[C@](C)(N)[C@@H](O)[C@H](C)O2)Oc2ccc(cc2Cl)[C@H]1O
- bioavailability [1]: 0%
- bioavailability [2]: 95%
- half-life [3]: 2.8 h
- Cmax [4]: 7200 ng/mL
- Vd [5]: 2.18 L/kg
- Cmax [6]: 9700 ng/mL
- bioavailability [7]: 78%
- Cmax [8]: 11500 ng/mL
- clearance [9]: 8.93 mL/min/kg

SMILES: CN[C@H](CC(C)C)C(=O)N[C@H]1C(=O)N[C@@H](CC(N)=O)C(=O)N[C@H]2C(=O)N[C@H]3C(=O)N[C@H](C(=O)N[C@H](C(=O)O)c4cc(O)cc(O)c4-c4cc3ccc4O)[C@H](O[C@@H]3C[C@@](C)(N)[C@H](O)[C@@H](C)O3)c3ccc(cc3)Oc3cc2cc(c3O[C@H]2O[C@@H](CO)[C@H](O)[C@@H](O)[C@@H]2O[C@H]2C[C@](C)(N)[C@@H](O)[C@H](C)O2)Oc2ccc(cc2Cl)[C@H]1O [EREMOMYCIN]
- MIC (Staphylococcus aureus [10]): 8 µg/mL (≈ 5.13 µM)
- MIC (Staphylococcus aureus [11]): 8 µg/mL (≈ 5.13 µM)
- MIC (Enterococcus faecium [12]): > 128 µg/mL
- MIC [13]: 0.25 µg/mL (≈ 0.16 µM)
- MIC (Enterococcus faecalis [14]): 0.5 µg/mL (≈ 0.321 µM)
- MIC (Enterococcus faecalis [15]): > 128 µg/mL
- MIC [16]: 0.25 µg/mL (≈ 0.16 µM)
- MIC (Enterococcus faecium [17]): 0.5 µg/mL (≈ 0.321 µM)

SMILES: CN[C@H](CC(C)C)C(=O)N[C@H]1C(=O)N[C@@H](CC(N)=O)C(=O)N[C@H]2C(=O)N[C@H]3C(=O)N[C@H](C(=O)N[C@H](C(=O)NC4C5CC6CC(C5)CC4C6)c4cc(O)cc(O)c4-c4cc3ccc4O)[C@H](O)c3ccc(c(Cl)c3)Oc3cc2cc(c3O[C@H]2O[C@@H](CO)[C@H](O)[C@@H](O)[C@@H]2O[C@H]2C[C@@](C)(N)C(O)[C@@H](C)O2)Oc2ccc(cc2Cl)[C@H]1O (some centres undefined)
- MIC (Staphylococcus aureus [10]): 4 µg/mL (≈ 2.53 µM)
- MIC (Staphylococcus aureus [11]): 4 µg/mL (≈ 2.53 µM)
- MIC (Enterococcus faecium [12]): 64 µg/mL (≈ 40.4 µM)
- MIC [13]: 1 µg/mL (≈ 0.632 µM)
- MIC (Enterococcus faecalis [14]): 0.5 µg/mL (≈ 0.316 µM)
- MIC (Enterococcus faecalis [15]): 64 µg/mL (≈ 40.4 µM)
- MIC [16]: 1 µg/mL (≈ 0.632 µM)
- MIC (Enterococcus faecium [17]): 0.5 µg/mL (≈ 0.316 µM)

SMILES: CN[C@H](CC(C)C)C(=O)N[C@H]1C(=O)N[C@@H](CC(N)=O)C(=O)N[C@H]2C(=O)N[C@H]3C(=O)N[C@H](C(=O)N[C@H](C(=O)O)c4cc(O)cc(O)c4-c4cc3ccc4O)[C@H](O)c3ccc(c(Cl)c3)Oc3cc2cc(c3O[C@@H]2O[C@H](CO)[C@@H](O)[C@H](O)[C@H]2O[C@H]2C[C@](C)(N)[C@H](O)[C@H](C)O2)Oc2ccc(cc2Cl)[C@H]1O [VANCOMYCIN]
- MIC (Staphylococcus aureus [10]): 16 µg/mL (≈ 11 µM)
- MIC (Enterococcus faecalis [18]): 2 µg/mL (≈ 1.38 µM)
- MIC (Escherichia coli): > 50 µg/mL
- MIC (Staphylococcus aureus [11]): 8 µg/mL (≈ 5.52 µM)
- MIC (Enterococcus faecalis [19]): > 64 µg/mL
- MIC (Enterococcus faecium [12]): > 128 µg/mL
- MIC (Enterococcus faecalis [14]): 1 µg/mL (≈ 0.69 µM)
- MIC (Enterococcus faecalis [15]): > 128 µg/mL
- MIC [16]: 2 µg/mL (≈ 1.38 µM)
- MIC (Staphylococcus aureus [20]): 8 µg/mL (≈ 5.52 µM)
- MIC (Enterococcus faecalis [21]): > 64 µg/mL

SMILES: CN[C@H](CC(C)C)C(=O)N[C@H]1C(=O)N[C@@H](CC(N)=O)C(=O)N[C@H]2C(=O)N[C@H]3C(=O)N[C@H](C(=O)N[C@H](C(=O)NCC4C5CC6CC(C5)CC4C6)c4cc(O)cc(O)c4-c4cc3ccc4O)[C@H](O[C@@H]3C[C@@](C)(N)[C@H](O)[C@@H](C)O3)c3ccc(cc3)Oc3cc2cc(c3O[C@H]2O[C@@H](CO)[C@H](O)[C@@H](O)[C@@H]2O[C@H]2C[C@](C)(N)[C@@H](O)[C@H](C)O2)Oc2ccc(cc2Cl)[C@H]1O (some centres undefined)
- MIC (Staphylococcus aureus [10]): 1 µg/mL (≈ 0.586 µM)
- MIC (Staphylococcus aureus [11]): 2 µg/mL (≈ 1.17 µM)
- MIC (Enterococcus faecium [12]): 16 µg/mL (≈ 9.38 µM)
- MIC [13]: 0.5 µg/mL (≈ 0.293 µM)
- MIC (Enterococcus faecalis [14]): 1 µg/mL (≈ 0.586 µM)
- MIC (Enterococcus faecalis [15]): 16 µg/mL (≈ 9.38 µM)
- MIC [16]: 0.5 µg/mL (≈ 0.293 µM)
- MIC (Enterococcus faecium [17]): 0.5 µg/mL (≈ 0.293 µM)

SMILES: CN[C@H](CC(C)C)C(=O)N[C@H]1C(=O)N[C@@H](CC(N)=O)C(=O)N[C@H]2C(=O)N[C@H]3C(=O)N[C@H](C(=O)N[C@@H](C(=O)NC45CC6CC(CC(C6)C4)C5)c4cc(O)cc(O)c4-c4cc3ccc4O)[C@H](O[C@@H]3C[C@@](C)(N)[C@H](O)[C@@H](C)O3)c3ccc(cc3)Oc3cc2cc(c3O[C@H]2O[C@@H](CO)[C@H](O)[C@@H](O)[C@@H]2O[C@H]2C[C@](C)(N)[C@@H](O)[C@H](C)O2)Oc2ccc(cc2Cl)[C@H]1O
- Activity (Mus musculus [22]): Active
- Activity (Mus musculus [23]): inactive
- Activity (Bacillus anthracis [24]): Active
- Activity (Bacillus anthracis [25]): Active

SMILES: CN[C@H](CC(C)C)C(=O)N[C@H]1C(=O)N[C@@H](CC(N)=O)C(=O)N[C@H]2C(=O)N[C@H]3C(=O)N[C@H](C(=O)N[C@H](C(=O)NC4C5CC6CC(C5)CC4C6)c4cc(O)cc(O)c4-c4cc3ccc4O)[C@H](O[C@@H]3C[C@@](C)(N)[C@H](O)[C@@H](C)O3)c3ccc(cc3)Oc3cc2cc(c3O[C@H]2O[C@@H](CO)[C@H](O)[C@@H](O)[C@@H]2O[C@H]2C[C@](C)(N)[C@@H](O)[C@H](C)O2)Oc2ccc(cc2Cl)[C@H]1O (some centres undefined)
- MIC (Staphylococcus aureus [10]): 2 µg/mL (≈ 1.18 µM)
- MIC (Staphylococcus aureus [11]): 2 µg/mL (≈ 1.18 µM)
- MIC (Enterococcus faecium [12]): 16 µg/mL (≈ 9.46 µM)
- MIC [13]: 0.5 µg/mL (≈ 0.296 µM)
- MIC (Enterococcus faecalis [14]): 1 µg/mL (≈ 0.591 µM)
- MIC (Enterococcus faecalis [15]): 16 µg/mL (≈ 9.46 µM)
- MIC [16]: 1 µg/mL (≈ 0.591 µM)
- MIC (Enterococcus faecium [17]): 1 µg/mL (≈ 0.591 µM)

SMILES: CN[C@H](CC(C)C)C(=O)N[C@H]1C(=O)N[C@@H](CC(N)=O)C(=O)N[C@H]2C(=O)N[C@H]3C(=O)N[C@H](C(=O)N[C@H](C(=O)NC(C)C4C5CC6CC(C5)CC4C6)c4cc(O)cc(O)c4-c4cc3ccc4O)[C@H](O[C@@H]3C[C@@](C)(N)[C@H](O)[C@@H](C)O3)c3ccc(cc3)Oc3cc2cc(c3O[C@H]2O[C@@H](CO)[C@H](O)[C@@H](O)[C@@H]2O[C@H]2C[C@](C)(N)[C@@H](O)[C@H](C)O2)Oc2ccc(cc2Cl)[C@H]1O (some centres undefined)
- MIC (Staphylococcus aureus [10]): 4 µg/mL (≈ 2.33 µM)
- MIC (Staphylococcus aureus [11]): 2 µg/mL (≈ 1.16 µM)
- MIC (Enterococcus faecium [12]): 16 µg/mL (≈ 9.31 µM)
- MIC [13]: 0.5 µg/mL (≈ 0.291 µM)
- MIC (Enterococcus faecalis [14]): 1 µg/mL (≈ 0.582 µM)
- MIC (Enterococcus faecalis [15]): 16 µg/mL (≈ 9.31 µM)
- MIC [16]: 1 µg/mL (≈ 0.582 µM)
- MIC (Enterococcus faecium [17]): 0.5 µg/mL (≈ 0.291 µM)
